Screens (PubChem)
This is a sample that favours compounds with a hit; in the whole collection about 5% have one here.
T cruzi repl – blocks replication of Trypanosoma cruzi; T. cruzi beta-gal in NIH3T3, luminescence, 90 h; inhibition, % (no concentration beside the values); hit rate 1.4% among 300,000;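 active = mean inhibition across valid replicates above about 55%, limit read from the data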;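 note: signal also drops with host cell toxicity which is not excluded here; 0% = plate median of DMSO wells and 100% = zero luminescence signal; higher percent means less beta-gal luminescence so fewer parasites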
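Assay system: NIH/3T3 host cells with β-galactosidase reporter T. cruzi; input: 5,000 host fibroblasts per well; compound: single 50 nL compound addition per well in DMSO; timing: ≥90 h infection period, 3 h prior cell attachment; measured by: GalScreen β-gal luminescence, detergent lysis, 60 min; evaluation: percent inhibition of parasite-derived β-gal signal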
Beta cell apopt – blocks beta cell apoptosis; hit rate 0.8% among 300,000; INS-1E cytokine-induced death, ATP luminescence, 48 h; percent of positive-control rescue, neutral wells zero; AID 435005; protection from apoptosis, % (test concentration not listed);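 active = Every replicate reaches about 75%, or at least half do and their mean reaches it too, limit read from the data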;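 note: 0% = cytokine-treated negative control wells and 100% = positive control rescue; higher means more ATP so stronger rescue from cytokine killing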
CHOP UPR activ – activators of apoptotic arm of unfolded protein response (CHOP); CHO-CHOP luciferase reporter, UPR activation, luminescence; percent of tunicamycin response over DMSO baseline; activation, % at 10 µM; hit rate 0.34% among 330,000;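 active = at 10 µM dose, activation of 40% or more, normalized to positive control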;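 note: 100% = tunicamycin at 10 µg/mL and 0% = DMSO alone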
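Dosing – one dose, 10 µM in 0.5% DMSO · System – CHO-CHOP cells, stable luciferase reporter of PERK-eIF2a-CHOP signalling · Input – 500 cells/well · Control set – tunicamycin 10 µg/mL final as positive, DMSO-only wells as negative · Timing – 6 h compound treatment, 37 °C · Measure – % activation vs tunicamycin · Technique – luminescence read with Steady-Glo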
CSC inhib – blocks cancer stem cells | cancer stem cell-like cells viability, luminescence | inhibition, % at 7.5 µM | hit rate 1.1% among 300,000 | AID 2717; in the data active = inhibition above about 75%; tested in HMLE shEcad cells
Mdm2-MdmX inh – inhibitors of human Mdm2/MdmX interaction. inhibition, % at 8 µM. hit rate 3% among 330,000. O15151+Q00987. SaOS-2 split-luciferase Mdm2/MdmX complementation, luminescence;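 active = inhibition of at least 50% at 8 µM in the primary screen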
Target sequence (O15151 whole entry, looked up): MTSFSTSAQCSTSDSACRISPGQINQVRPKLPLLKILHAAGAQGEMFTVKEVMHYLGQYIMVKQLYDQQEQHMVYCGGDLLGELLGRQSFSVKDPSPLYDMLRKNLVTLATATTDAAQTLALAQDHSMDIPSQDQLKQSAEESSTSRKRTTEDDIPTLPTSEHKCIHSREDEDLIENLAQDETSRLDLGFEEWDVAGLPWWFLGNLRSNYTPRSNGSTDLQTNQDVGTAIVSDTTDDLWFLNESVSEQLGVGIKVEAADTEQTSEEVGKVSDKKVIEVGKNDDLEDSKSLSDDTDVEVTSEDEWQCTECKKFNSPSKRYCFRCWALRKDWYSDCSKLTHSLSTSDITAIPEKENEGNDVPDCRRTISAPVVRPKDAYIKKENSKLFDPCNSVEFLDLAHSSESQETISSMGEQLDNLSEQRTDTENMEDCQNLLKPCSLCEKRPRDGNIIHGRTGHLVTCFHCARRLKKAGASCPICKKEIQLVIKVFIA
Target sequence (Q00987 whole entry, looked up): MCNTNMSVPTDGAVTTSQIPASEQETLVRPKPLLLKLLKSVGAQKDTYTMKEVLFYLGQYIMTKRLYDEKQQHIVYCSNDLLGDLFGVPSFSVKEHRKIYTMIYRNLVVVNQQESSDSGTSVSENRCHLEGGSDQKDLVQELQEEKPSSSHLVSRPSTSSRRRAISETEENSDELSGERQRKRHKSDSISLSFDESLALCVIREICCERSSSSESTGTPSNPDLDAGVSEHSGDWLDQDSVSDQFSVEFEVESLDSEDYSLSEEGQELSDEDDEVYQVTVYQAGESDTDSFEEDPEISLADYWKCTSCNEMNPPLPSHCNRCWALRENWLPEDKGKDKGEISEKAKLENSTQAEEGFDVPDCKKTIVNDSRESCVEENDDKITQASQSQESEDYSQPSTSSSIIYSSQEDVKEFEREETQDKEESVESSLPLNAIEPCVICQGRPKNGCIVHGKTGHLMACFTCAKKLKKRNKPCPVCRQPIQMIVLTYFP
XBP1 UPR activ – activators of adaptive arm of unfolded protein response (XBP1); CHO-XBP1 luciferase reporter, IRE1-XBP1 UPR activation, luminescence; percent of tunicamycin response, DMSO as zero; activation, % at 20 µM; hit rate 0.33% among 330,000; AID 463104;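 active = versus positive control, 20 µM dose yields 30% or more activation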;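 note: 100% = tunicamycin at 10 µg/mL and 0% = DMSO only wells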
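Test system: CHO-XBP1 luciferase reporter cells | Buffer or medium: Serum-containing F12 medium, 10% FBS | Schedule: 6 h compound exposure at 37 °C, 5% CO2 | Detection: Steady-Glo luciferase glow luminescence, 10 min after reagent addition | Read-out basis: Activation, % of tunicamycin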
XBP1 UPR conf – adaptive UPR (XBP1) activation, confirmed | shares compounds with XBP1 UPR activ | activation, % at 20 µM | CHO-XBP1 IRE1-XBP1 luciferase reporter, luminescence | hit rate 63% among 1,000;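 active = reporter signal at least 30% of the positive control's activation in two or more of four replicate wells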;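 note: plate controls were DMSO negative control for no effect and tunicamycin 10 µg/mL positive control for full effect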
Mdm2-MdmX conf – confirmation of human Mdm2/MdmX interaction inhibitors | shares compounds with Mdm2-MdmX inh | inhibition, % at 8 µM | hit rate 55% among 10,000 | Mdm2-MdmX binding, luminescent assay; in the data active = inhibition above about 40%
FLuc counter – full-length luciferase inhibition in Mdm2/MdmX counter-screen. shares compounds with Mdm2-MdmX inh. SaOS-2 full-length luciferase counterscreen, luminescence. inhibition, % at 8 µM. hit rate 77% among 6,200;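 active = mean inhibition at 8 µM reaching about 37%, which flags the compound as non-specific, limit read from the data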;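 note: p53-null SaOS-2 cells with luciferase driven by a doxycycline-inducible promoter; compound on cells about two nights before reading with doxycycline added after day one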
* marks the source's active call; other numbers are inactive results; · = no result shown.

SMILES	T cruzi repl	Beta cell apopt	CHOP UPR activ	CSC inhib	Mdm2-MdmX inh	XBP1 UPR activ	XBP1 UPR conf	Mdm2-MdmX conf	FLuc counter
COc1ccc(OCc2n(CC(=O)OC3CC(C)CCC3C(C)C)c3ccccc3[n+]2C)cc1 (stereo not drawn)	50.2	99.7*	1.8	57.8	94.3*	35.9*	32.5*	97.2*	58.6*
COc1cccc(NC(=O)CSc2nc3c([nH]c4ccccc43)c(=O)n2C)c1	21.2	28.1	-1.6	-10.7	54.8*	34.8*	16.8	10.2	·
Cc1ccc(OCC(=O)O)c(-n2nc3ccccc3n2)c1	-3.1	-23.6	-3.9	-10.5	9.4	2.7	·	·	·
COc1ccc(C(=O)N/N=C/c2ccccc2OC(=O)c2ccccc2)cc1	35.7	102.5*	1.7	·	53.1*	51.2*	29.8	41.0*	111.5*
CCc1cc2c(C)ccc(C)c2nc1SCC(=O)Nc1c[nH]c(=O)[nH]c1=O	6.6	9.6	0.5	24.2	56.1*	51.7*	37.1*	24.3	·
CC(C)N(C(=O)[C@H]1C[C@H](CC(=O)NCc2cccc(C(F)(F)F)c2)C(=O)N2CCc3c([nH]c4ccc(Cl)cc34)[C@]12C)C(C)C	·	·	9.0	·	94.8*	54.9*	70.2*	40.5*	81.3*
COc1ccc([N+](=O)[O-])cc1NC(=O)c1cccs1	-3.5	3.6	-1.6	0.1	15.1	3.5	·	·	·
Cc1c(-c2ccc(/C=N/NC(=O)C(=O)Nc3ccccc3F)o2)cccc1[N+](=O)[O-]	-10.6	-2.4	18.0	-8.8	56.2*	73.0*	7.3	-1.1	·
CCOC(=O)c1[nH]c2ccc(C)cc2c1N	0.4	-4.3	2.8	-15.5	-73.6	4.1	·	·	·
O=C(/C=C/c1ccco1)NC(=S)Nc1ccc(N2CCCC2)cc1	-10.9	-1.7	0.5	66.6	61.0*	-0.7	·	61.9*	52.2*
Cc1csc2nc(COC(=O)c3ccc(Cl)c([N+](=O)[O-])c3)cc(=O)n12	·	-1.2	17.2	-16.2	89.4*	71.0*	2.7	7.6	·
COc1ccc(-c2coc3cc4oc(=O)c5ccccc5c4cc23)cc1F	11.9	20.4	1.1	·	75.0*	63.8*	23.4	55.2*	57.9*
NS(=O)(=O)c1ccc(N2N=C(c3ccccc3)CC2c2cccc(Br)c2)cc1 (stereo not drawn)	·	·	3.2	·	27.8	2.7	·	·	·
COc1ccc(OC)c(-c2nnc3n2N=C(c2ccc(OC)c(OCC4CC4)c2)CS3)c1	·	34.9	1.4	·	80.5*	32.1*	34.7*	68.5*	67.6*
C[C@H](CO)N1C[C@H](C)[C@@H](CN(C)C(=O)Nc2ccc(C(F)(F)F)cc2)Oc2c(NC(=O)Nc3ccc(C(F)(F)F)cc3)cccc2C1=O	·	6.6	7.4	105.7*	83.8*	36.5*	28.1	-5.6	·
COc1cc(CNCCO)cc(Cl)c1OCc1ccc(Cl)cc1Cl	46.7	108.3*	2.3	6.7	51.4*	62.6*	133.6*	48.9*	85.2*
COc1ccc(-n2ncc3c(=O)n(CC(=O)Nc4ccc5c(c4)OCCO5)cnc32)cc1	-8.7	5.8	0.4	·	29.6	2.8	·	·	·
COc1ccc(OC)c(NC(=O)CSc2nnnn2-c2ccc3c(c2)OCO3)c1	25.5	-9.6	-3.9	-5.3	58.1*	-5.1	·	29.9	·
Cc1nc(N2CCN(C(=O)c3cnccn3)CC2)c2c3c(sc2n1)CC(C(C)(C)C)CC3 (stereo not drawn)	7.5	1.8	8.2	·	70.1*	34.1*	-0.2	33.5	·
CC1(C(=O)O)CCC(C(=O)N2CCOCC2)C1(C)C (stereo not drawn)	-5.6	-4.5	-2.3	-10.8	1.4	-1.7	·	·	·
COc1cccc(C(=O)NC(C)C(c2cccs2)N2CCOCC2)c1 (stereo not drawn)	1.0	3.5	-2.4	15.8	-12.0	2.9	·	·	·
O=C(Nc1ccc(F)cc1F)c1csc(-c2ccccc2)n1	-8.2	·	0.3	4.4	-28.3	0.2	·	·	·
O=C(COC(=O)CCC(=O)c1ccc(F)cc1)NCc1ccccc1Cl	·	-1.1	-1.0	-2.6	7.8	0.8	·	·	·
CCCCCCCC[n+]1cccc(C(=O)N(CC)CC)c1	-4.5	-8.5	-0.8	8.6	-11.9	-3.8	·	·	·
C#CC(CC)(CC)NC(=O)NC1CCCCC1	-2.3	-1.8	-0.3	-13.9	-15.4	-2.8	·	·	·
SMILES	T cruzi repl	Beta cell apopt	CHOP UPR activ	CSC inhib	Mdm2-MdmX inh	XBP1 UPR activ	XBP1 UPR conf	Mdm2-MdmX conf	FLuc counter
C[C@]12c3[nH]c4ccc(Cl)cc4c3CCN1C(=O)[C@@H](CC(=O)NCc1cccc(C(F)(F)F)c1)C[C@@H]2C(=O)N1CCOCC1	·	·	5.9	·	27.7	5.5	·	·	·
CCOC(=O)/C=c1\s/c(=C\c2ccc(C(=O)OC)cc2)c(=O)n1CC(=O)Nc1ccccc1	-26.3	-0.4	26.9	2.2	62.3*	91.6*	1.2	15.2	·
COc1ccc(C(=O)OCC(=O)c2ccc(CNC(C)=O)s2)cc1	·	1.1	2.1	6.0	11.1	1.7	·	·	·
CCOc1ccc(C(=O)Nc2ccc(NC(=O)c3ccco3)c(Cl)c2)cc1Cl	-1.4	6.0	12.9	11.4	61.9*	48.2*	119.9*	49.2*	93.7*
CCc1sc2nc(SCC(=O)Nc3cc(C)on3)n(-c3cccc(OC)c3)c(=O)c2c1C	-3.7	46.3	19.3	13.7	91.6*	40.1*	80.8*	65.6*	76.7*
O=C(COc1ccccc1)NCc1ccccc1	-16.6	·	0.5	·	0.0	-2.7	·	·	·
Cc1cc(N2CCN(C)CC2)ccc1NC(=O)c1c2c(nc3ccccc13)CCN(Cc1ccccc1)C2	58.0*	98.8*	15.1	-13.7	100.3*	41.5*	11.9	99.5*	52.0*
CN1CCN(c2ccc(CNS(=O)(=O)c3ccccc3)cc2)CC1	15.3	-8.7	0.0	33.5	-10.9	-0.9	·	·	·
O=C(/C=C/c1cccs1)NC(=S)NNC(=O)Cc1cccs1	-5.1	4.4	-3.4	34.4	26.2	0.6	·	·	·
COc1cc(-c2noc(C)c2/C=C/c2ccc(OC(C)=O)cc2)cc(OC)c1OC	35.4	15.1	2.8	109.2*	84.3*	31.9*	32.2*	90.3*	94.0*
N/C(=N\c1nc(CSc2ccccn2)cc(=O)[nH]1)Nc1ccc(Cl)cc1Cl	1.8	5.2	-3.0	·	63.8*	31.6*	32.2*	1.9	·
COc1ccc(OC)c(NC(=O)c2oc3ccccc3c2NC(=O)C2CC2)c1	-0.3	8.6	1.3	-0.9	57.9*	60.5*	40.0*	17.6	·
